Experimental data reported in ChEMBL document CHEMBL3271979, “Inhibition of solid tumors by nitrosoureas. 1. Lewis lung carcinoma” (1977).
Calls of active or inactive are those of the source. The rule behind the calls is not given here.

Assays:
[1] = Antitumor activity against mouse early Lewis lung carcinoma allografted in BDF1 mouse assessed as increase in host life span at 113 mg/kg, ip administered as single dose on 1 or 2 days post-tumor implantation; format: functional; conditions: route intraperitoneal
Outline: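 Early disease: BDF1 mice carrying sc trocar implants of about 40 mg Lewis lung fragments. One ip dose given on day 1 or 2 after implant, in distilled water or saline, at ≤0.5 ml. Endpoints were % increase in life-span of dying animals and delay in days for the primary tumor to reach 1 g. Untreated controls served as reference.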

[2] = Antitumor activity against mouse early Lewis lung carcinoma allografted in BDF1 mouse assessed as increase in host life span at 50 mg/kg, ip administered as single dose on 1 or 2 days post-tumor implantation; format: functional; conditions: route intraperitoneal
Outline: (§1)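 BDF1 mice (C57Blk/6 × DBA/2) implanted sc by trocar with ~40 mg Lewis lung tumor fragments from bacteriologically sterile donor tumors. Single ip dose on day 1 or 2, as a solution or suspension in water (CMC or gum acacia) or saline (HPC or Tween 80). Read-out is […]. Same-dose toxicity controls were run in nontumor-bearing mice.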

[3] = Antitumor activity against mouse early Lewis lung carcinoma allografted in BDF1 mouse assessed as time delay in tumor growth at 113 mg/kg, ip administered as single dose on 1 or 2 days post-tumor implantation; format: functional; conditions: route intraperitoneal
Outline: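 Sc trocar implants of about 40 mg Lewis lung fragments in BDF1 mice. A single ip injection was given on day 1 or 2, in water or physiological saline, at ≤0.5 ml. Tumor size came from caliper length and width as w = ab²/2, measured at least twice weekly. Growth delay is the extra days taken to reach 1 g, compared with untreated controls.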

[4] = Antitumor activity against mouse early Lewis lung carcinoma allografted in BDF1 mouse assessed as time delay in tumor growth at 50 mg/kg, ip administered as single dose on 1 or 2 days post-tumor implantation; format: functional; conditions: route intraperitoneal
Outline: (§2)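 BDF1 mice (C57Blk/6 × DBA/2) implanted sc by trocar with ~40 mg Lewis lung tumor fragments from bacteriologically sterile donors. A single ip dose was given on day 1 or 2, as a solution or suspension in water or saline with suspending agent, at ≤0.5 ml. Tumors were measured by caliper at least twice weekly, with weight = ab²/2. Delay was taken as the days for the tumor to reach 1 g.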

[5] = Antitumor activity against mouse early Lewis lung carcinoma allografted in ip dosed BDF1 mouse assessed as disease cure administered as single dose on 1 or 2 days post-tumor implantation measured for 80 days post-drug treatment; format: functional
Outline: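 BDF1 mice implanted sc by trocar with ~40 mg Lewis lung fragments from sterile donor tumors. A single ip dose was given on day 1 or 2 after implant, in water or saline vehicle. Cures were scored in animals observed for at least 80 days after treatment. Drug-toxicity controls were matched non-tumor-bearing mice monitored for body weight and deaths.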

[6] = Ratio of ED50 for antitumor activity against mouse L1210 cells allografted in ip dosed mouse to LD10 for mouse
Mus musculus [7] = assay: Antitumor activity against mouse advanced Lewis lung carcinoma allografted in ip dosed BDF1 mouse assessed as complete regression of established tumor administered as single dose on day 6 or 7 post-tumor implantation; format: functional, organism-based
Outline: (§3)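 BDF1 mice (C57Blk/6 × DBA/2) implanted sc by trocar with Lewis lung tumor fragments of about 40 mg, taken only from bacteriologically sterile donor tumors. Mice bearing tumors of about 400 mg (day 6-7) were selected. Each received a single ip dose on day 7, at or below the LD10 in normal mice. Groups were of 10 mice. Tumor weight was taken from calipers as w = ab²/2, measured at least twice weekly. Matched non-tumor mice served as toxicity controls.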

[8] = Antitumor activity against mouse advanced Lewis lung carcinoma allografted in ip dosed BDF1 mouse assessed as increase in host lifespan administered as single dose on day 6 or 7 post-tumor implantation; format: functional
Outline: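 Advanced Lewis lung model: about 40 mg fragments implanted sc by trocar into BDF1 mice, and mice with tumors of about 400 mg (day 6-7) selected. Tumor weight from calipers, w = ab²/2. Agent given as one ip dose in distilled water or physiological saline. Nontumor-bearing mice received matching doses as toxicity controls.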

[9] = Antitumor activity against mouse early Lewis lung carcinoma allografted in BDF1 mouse assessed as increase in host life span at 21 mg/kg, ip administered as single dose on 1 or 2 days post-tumor implantation; format: functional; conditions: route intraperitoneal; outline: as §1
[10] = Antitumor activity against mouse early Lewis lung carcinoma allografted in BDF1 mouse assessed as increase in host life span at 48 mg/kg, ip administered as single dose on 1 or 2 days post-tumor implantation; format: functional; conditions: route intraperitoneal; outline: as §1
[11] = Antitumor activity against mouse early Lewis lung carcinoma allografted in BDF1 mouse assessed as time delay in tumor growth at 21 mg/kg, ip administered as single dose on 1 or 2 days post-tumor implantation; format: functional; conditions: route intraperitoneal; outline: as §2
Mus musculus [12] = assay: Antitumor activity against mouse advanced Lewis lung carcinoma allografted in BDF1 mouse assessed as complete regression of established tumor at 48 mg/kg, ip administered as single dose on 7th day post-tumor implantation; format: functional, organism-based; design: dose 48 mg/kg; outline: as §3
Mus musculus [13] = assay: Antitumor activity against mouse advanced Lewis lung carcinoma allografted in BDF1 mouse assessed as complete regression of established tumor at 21 mg/kg, ip administered as single dose on 7th day post-tumor implantation; format: functional, organism-based; design: dose 21 mg/kg; outline: as §3
Mus musculus [14] = assay: Antitumor activity against mouse advanced Lewis lung carcinoma allografted in BDF1 mouse assessed as disease cure at 32 mg/kg, ip administered as single dose on 7th day post-tumor implantation measured for 80 days post-drug treatment; format: functional, organism-based; design: dose 32 mg/kg; outline: as §3
Mus musculus [15] = assay: Antitumor activity against mouse advanced Lewis lung carcinoma allografted in BDF1 mouse assessed as disease cure at 21 mg/kg, ip administered as single dose on 7th day post-tumor implantation measured for 80 days post-drug treatment; format: functional, organism-based; design: dose 21 mg/kg; outline: as §3
Mus musculus [16] = assay: Antitumor activity against mouse advanced Lewis lung carcinoma allografted in BDF1 mouse assessed as disease cure at 48 mg/kg, ip administered as single dose on 7th day post-tumor implantation measured for 80 days post-drug treatment; format: functional, organism-based; design: dose 48 mg/kg; outline: as §3
[17] = Antitumor activity against mouse advanced Lewis lung carcinoma allografted in BDF1 mouse assessed as increase in host life span at 21 mg/kg, ip administered as single dose on 7th day post-tumor implantation; format: functional; conditions: route intraperitoneal
Outline: (§4)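 BDF1 mice (C57Blk/6 × DBA/2) implanted sc by trocar with about 40 mg Lewis lung tumor fragments from bacteriologically sterile donors. Advanced-disease groups held tumors of about 400 mg by day 6-7, sized by caliper (w = ab²/2). Single ip injection on day 7, in water or saline vehicle, at or below the LD10 in normal mice. Tumors measured at least twice weekly.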

[18] = Antitumor activity against mouse advanced Lewis lung carcinoma allografted in BDF1 mouse assessed as increase in host life span at 48 mg/kg, ip administered as single dose on 7th day post-tumor implantation; format: functional; conditions: route intraperitoneal; outline: as §4
Mus musculus [19] = assay: Antitumor activity against mouse advanced Lewis lung carcinoma allografted in BDF1 mouse assessed as complete regression of established tumor at 32 mg/kg, ip administered as single dose on 7th day post-tumor implantation; format: functional, organism-based; design: dose 32 mg/kg; outline: as §4
[20] = Antitumor activity against mouse advanced Lewis lung carcinoma allografted in BDF1 mouse assessed as increase in host life span at 32 mg/kg, ip administered as single dose on 7th day post-tumor implantation; format: functional; conditions: route intraperitoneal; outline: as §4
[21] = Antitumor activity against mouse early Lewis lung carcinoma allografted in BDF1 mouse assessed as time delay in tumor growth at 48 mg/kg, ip administered as single dose on 1 or 2 days post-tumor implantation; format: functional; conditions: route intraperitoneal; outline: as §2
Mus musculus [22] = assay: Antitumor activity against mouse advanced Lewis lung carcinoma allografted in ip dosed BDF1 mouse assessed as disease cure administered as single dose on day 6 or 7 post-tumor implantation; format: functional, organism-based; outline: as §3
[23] = Antitumor activity against mouse early Lewis lung carcinoma allografted in BDF1 mouse assessed as increase in host life span at 30 mg/kg, ip administered as single dose on 1 or 2 days post-tumor implantation; format: functional; conditions: route intraperitoneal; outline: as §1
[24] = Antitumor activity against mouse early Lewis lung carcinoma allografted in BDF1 mouse assessed as increase in host life span at 45 mg/kg, ip administered as single dose on 1 or 2 days post-tumor implantation; format: functional; conditions: route intraperitoneal; outline: as §1
[25] = Antitumor activity against mouse early Lewis lung carcinoma allografted in BDF1 mouse assessed as time delay in tumor growth at 30 mg/kg, ip administered as single dose on 1 or 2 days post-tumor implantation; format: functional; conditions: route intraperitoneal; outline: as §2
[26] = Antitumor activity against mouse early Lewis lung carcinoma allografted in BDF1 mouse assessed as time delay in tumor growth at 45 mg/kg, ip administered as single dose on 1 or 2 days post-tumor implantation; format: functional; conditions: route intraperitoneal; outline: as §2
L1210 = assay: Antitumor activity against mouse L1210 cells allografted in ip dosed mouse assessed as disease cure administered as single dose; format: functional, organism-based

**Q.** What does the source list for C[C@@H]1CCC[C@@H](NC(=O)N(CCCl)N=O)C1 (relative stereo)?
**A.** ILS at 113 mg/kg [1]: 50%; ILS at 50 mg/kg [2]: 47%; Time [3]: 6.1 days; Time [4]: 4 days; Activity [5]: 10%; Ratio [6]: 0.4; inhibition (Mus musculus [7]): inactive; ILS [8]: <25%

**Q.** With CC(=O)OC[C@H]1CC[C@H](NC(=O)N(CCF)N=O)CC1 as the compound, how does the ILS at 21 mg/kg [9] read?
**A.** The ILS at 21 mg/kg was 24%.

**Q.** And the ILS at 48 mg/kg [10]?
**A.** The ILS at 48 mg/kg was 7%.

**Q.** What about the Time [11] of the same compound?
**A.** The Time was 1.3 days.

**Q.** And the inhibition (Mus musculus [12])?
**A.** The inhibition was “inactive”.

**Q.** And the inhibition (Mus musculus [13])?
**A.** The inhibition was “inactive”.

**Q.** And the Activity (Mus musculus [14])?
**A.** The Activity was “inactive”.

**Q.** What about the Activity (Mus musculus [15]) of the same compound?
**A.** Its Activity is “inactive”.

**Q.** What about the Activity (Mus musculus [16]) of the same compound?
**A.** Its Activity is “inactive”.

**Q.** And the ILS at 21 mg/kg [17]?
**A.** The ILS at 21 mg/kg was 26%.

**Q.** What about the ILS at 48 mg/kg [18] of the same compound?
**A.** Its ILS at 48 mg/kg is 26%.

**Q.** And the inhibition (Mus musculus [19])?
**A.** The inhibition was “inactive”.

**Q.** And the ILS at 32 mg/kg [20]?
**A.** The ILS at 32 mg/kg was 13%.

**Q.** And the Time [21]?
**A.** The Time was 12 days.

**Q.** And the inhibition (Mus musculus [7])?
**A.** The inhibition was “inactive”.

**Q.** What about the Activity (Mus musculus [22]) of the same compound?
**A.** Its Activity is “inactive”.

**Q.** What about the ILS [8] of the same compound?
**A.** Its ILS is greater than 25%.

**Q.** What does the source list for O=NN(CCCl)C(=O)N[C@H]1CC[C@@H](O)CC1?
**A.** ILS at 30 mg/kg [23]: 92%; ILS at 45 mg/kg [24]: 110%; Time [25]: 5.1 days; Time [26]: 18 days; Activity [5]: 10%; Activity (L1210): inactive; inhibition (Mus musculus [7]): inactive; ILS [8]: <25%
